Calls of active or inactive are those of the source. The calls are words filed in the database; no cut-off is given here.

Broadly, the IC50 is the concentration needed to halve the response being measured. High values mean weaker potency in that assay, low ones greater potency in that assay.

Holding throughout (format): cell-based
Data set [1] deals with T1, Signal transducer and activator of transcription 1-alpha/beta (Homo sapiens) (UniProt P42224).
T1 sequence (whole entry): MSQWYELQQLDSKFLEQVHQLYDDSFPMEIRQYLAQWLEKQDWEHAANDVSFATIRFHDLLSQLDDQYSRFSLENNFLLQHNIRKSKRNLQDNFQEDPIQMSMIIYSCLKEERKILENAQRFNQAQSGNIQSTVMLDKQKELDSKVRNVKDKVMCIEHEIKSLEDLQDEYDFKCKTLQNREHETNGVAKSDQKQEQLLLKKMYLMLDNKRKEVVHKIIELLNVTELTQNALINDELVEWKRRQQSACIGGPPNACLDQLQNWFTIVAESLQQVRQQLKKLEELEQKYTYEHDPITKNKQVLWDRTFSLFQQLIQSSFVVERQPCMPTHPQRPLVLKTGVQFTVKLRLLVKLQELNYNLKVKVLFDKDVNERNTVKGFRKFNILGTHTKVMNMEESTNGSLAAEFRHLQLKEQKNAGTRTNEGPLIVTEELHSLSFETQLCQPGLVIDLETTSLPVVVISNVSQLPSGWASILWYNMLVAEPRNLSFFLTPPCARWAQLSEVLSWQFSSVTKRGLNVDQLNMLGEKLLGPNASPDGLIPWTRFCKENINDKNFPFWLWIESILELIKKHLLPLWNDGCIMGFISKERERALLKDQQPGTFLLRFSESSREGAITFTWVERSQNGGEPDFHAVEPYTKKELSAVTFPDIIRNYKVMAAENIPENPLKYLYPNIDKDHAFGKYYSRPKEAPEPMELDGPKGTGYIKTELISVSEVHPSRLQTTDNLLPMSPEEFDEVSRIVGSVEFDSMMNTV
Kind of data set: Inhibition of Stat1 (unknown origin)-induced human CXCL10 (972 bp) promoter activity expressed in TNF-alpha/IFN-gamma/IL-1beta-stimulated human DLD1 cells up to 260 uM after 24 hrs by luciferase reporter assay. The following applies: DLD-1. Put shortly:
(§1)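 DLD-1 in 24-well plates, switched to 0.5% FCS without antibiotics a day before lipofection (Lipofectamine 2000, 0.8 µg plasmid) with 972 bp CXCL10 promoter, NF-κB, GAS/Stat1 or ISRE luciferase reporters plus pRL-CMV. Stimulated 24 h with 10 ng/mL TNF-α, 10 ng/mL IFN-γ, 5 ng/mL IL-1β ± compound; Dual-Glo firefly/Renilla read. Stimulation-only = 100%; mean ± SEM, ≥3 experiments.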
In general terms: In a reporter assay the amount or activity of a reporter protein is the signal.

In data set [2] the test system is DLD-1. Kind of data set: Inhibition of TNF-alpha/IFN-gamma/IL-1beta-induced human CXCL10 (972 bp) promoter activity expressed in human DLD1 cells up to 260 uM after 24 hrs by luciferase reporter assay relative to untreated-control. Put shortly: as §1
Data set [3] concerns the target T2, Nuclear factor NF-kappa-B complex (Homo sapiens) (UniProt Q00653+P19838+Q04206). Kind of data set: Inhibition of NF-kappaB (unknown origin)-induced human CXCL10 (972 bp) promoter activity expressed in TNF-alpha/IFN-gamma/IL-1beta-stimulated human DLD1 cells up to 260 uM after 24 hrs by luciferase reporter assay. The following applies: DLD-1. An outline of the steps: as §1

For data set [4], the system named is DLD-1. The experiment in a line: Inhibition of TNF-alpha/IFN-gamma/IL-1beta-induced human CXCL10 (972 bp) promoter activity expressed in human DLD1 cells up to 260 uM after 24 hrs by […]-driven luciferase reporter assay. Put shortly:
as §1

Data set [5] concerns DLD-1. The experiment in a line: Inhibition of TNF-alpha/IFN-gamma/IL-1beta-induced human CXCL10 (972 bp) promoter activity expressed in human DLD1 cells assessed as reduction in MIF expression pretreated at 27.5 uM for 1 hr prior to 16 hrs cytokine challenge by proteome profiling method relative to untreated-control. Put shortly:
(§2)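 DLD-1 starved 16 h in 0.5% FCS, seeded 5×10^6 cells/mL, pretreated 1 h with compound, then stimulated 16 h with 10 ng/mL TNF-α, 10 ng/mL IFN-γ, 5 ng/mL IL-1β. Supernatant cytokines/chemokines detected on Human Cytokine Array Panel A antibody array.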

Data set [6] has as its system DLD-1. The experiment in a line: (§3) Inhibition of TNF-alpha/IFN-gamma/IL-1beta-induced human CXCL10 (972 bp) promoter activity expressed in human DLD1 cells after 24 hrs by luciferase reporter assay. An outline of the steps:
as §1

A short description of data set [7]: as §3. The following applies: DLD-1, 24 h. An outline of the steps: as §1
Data set [8] addresses T1, Signal transducer and activator of transcription 1-alpha/beta (Homo sapiens). The experiment in a line: Inhibition of Stat1 (unknown origin)-induced human CXCL10 (972 bp) promoter activity expressed in TNF-alpha/IFN-gamma/IL-1beta-stimulated human DLD1 cells after 24 hrs by luciferase reporter assay. The following applies: DLD-1. An outline of the steps: as §1
The subject of data set [9] is DLD-1. Kind of data set: Inhibition of TNF-alpha/IFN-gamma/IL-1beta-induced human CXCL10 (972 bp) promoter activity expressed in human DLD1 cells assessed as reduction in IL8 expression pretreated at 27.5 uM for 1 hr prior to 16 hrs cytokine challenge by proteome profiling method relative to untreated-control. Put shortly:
as §2

Data set [10] has as its target T1, Signal transducer and activator of transcription 1-alpha/beta (Homo sapiens). Kind of data set: Inhibition of Stat1 (unknown origin) expressed human DLD1 cells assessed as reduction in IL1-beta gene expression pretreated at 13.75 uM for 1 hr by RT-PCR method relative to untreated-control. The conditions noted are these: DLD-1. An outline of the steps:
(§4)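 DLD-1 seeded 5×10^5 cells/mL, grown 24 h, starved 16 h in 0.5% FCS, pretreated with compound 1 h, then stimulated with 10 ng/mL TNF-α, 10 ng/mL IFN-γ, 5 ng/mL IL-1β for 5 h. tnf-α, il-1β, inos mRNA by two-step qRT-PCR, Pfaffl relative quantification, normalised to gapdh; stimulated-untreated control = 100%. Mean ± SEM, three independent experiments.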

Data set [11] relates to DLD-1. Kind of data set: Inhibition of TNF-alpha/IFN-gamma/IL-1beta-induced human CXCL10 (972 bp) promoter activity expressed in human DLD1 cells assessed as reduction in IL1-beta expression pretreated at 27.5 uM for 1 hr prior to 16 hrs cytokine challenge by proteome profiling method relative to untreated-control. An outline of the steps: as §2
For data set [12], the target named is T1, Signal transducer and activator of transcription 1-alpha/beta (Homo sapiens). The experiment in a line: Inhibition of Stat1 (unknown origin) expressed human DLD1 cells assessed as reduction in TNF-alpha gene expression pretreated at 13.75 uM for 1 hr by RT-PCR method relative to untreated-control. The following applies: DLD-1. Put shortly:
as §4

The target of data set [13] is T2, Nuclear factor NF-kappa-B complex (Homo sapiens). The experiment in a line: Inhibition of NF-kappaB (unknown origin) expressed human DLD1 cells assessed as reduction in IL1-beta gene expression pretreated at 13.75 uM for 1 hr by RT-PCR method relative to untreated-control. The following applies: DLD-1. Put shortly: as §4
The subject of data set [14] is DLD-1. Kind of data set: Inhibition of TNF-alpha/IFN-gamma/IL-1beta-induced human CXCL10 (972 bp) promoter activity expressed in human DLD1 cells assessed as reduction in IL-27 expression pretreated at 27.5 uM for 1 hr prior to 16 hrs cytokine challenge by proteome profiling method relative to untreated-control. An outline of the steps: as §2
A short description of data set [15]: Cytotoxicity against human DLD1 cells up to 50 uM after 48 hrs by XTT assay. The conditions noted are these: dld-1, 48 h. An outline of the steps: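 DLD-1 cells (RPMI 1640, 25 mM HEPES, 10% FCS, 37 °C, 5% CO2) exposed to compound for 48 h; viability read as XTT reduction to coloured formazan.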
Background: Tetrazolium assays rely on reduction of a dye to a coloured formazan, in cell work by metabolically active cells.

Data set [16] has as its system DLD-1. Kind of data set: Inhibition of TNF-alpha/IFN-gamma/IL-1beta-induced human CXCL10 (972 bp) promoter activity expressed in human DLD1 cells assessed as reduction in CXCL10 expression pretreated at 131.5 uM for 1 hr prior to 16 hrs cytokine challenge by proteome profiling method relative to untreated-control. An outline of the steps: as §2
Data set [17] deals with DLD-1. Kind of data set: Inhibition of TNF-alpha/IFN-gamma/IL-1beta-induced human CXCL10 (972 bp) promoter activity expressed in human DLD1 cells assessed as reduction in CXCL1 expression pretreated at 27.5 uM for 1 hr prior to 16 hrs cytokine challenge by proteome profiling method relative to untreated-control. An outline of the steps:
as §2

Data set [18] deals with DLD-1. The experiment in a line: Inhibition of TNF-alpha/IFN-gamma/IL-1beta-induced human CXCL10 (972 bp) promoter activity expressed in human DLD1 cells assessed as CXCL10 gene expression at 27.5 uM after 5 hrs by RT-PCR method relative to untreated-control. Put shortly: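 Cells starved 16 h (0.5% FCS), compound pretreatment 1 h, then TNF-α 10 ng/mL/IFN-γ 10 ng/mL/IL-1β 5 ng/mL for 5 h. Total RNA analysed by two-step qRT-PCR for cxcl10, gapdh-corrected (Pfaffl); induced vs uninduced and treated-induced vs untreated-induced (100%).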

In data set [19] the target is T2, Nuclear factor NF-kappa-B complex (Homo sapiens). Kind of data set: Inhibition of NF-kappaB (unknown origin) expressed human DLD1 cells assessed as reduction in TNF-alpha gene expression pretreated at 13.75 uM for 1 hr by RT-PCR method relative to untreated-control. The following applies: DLD-1. An outline of the steps:
as §4

Data set [20] in a line: Inhibition of TNF-alpha/IFN-gamma/IL-1beta-induced human CXCL10 (972 bp) promoter activity expressed in human DLD1 cells after 24 hrs by […]-driven luciferase reporter assay. The following applies: DLD-1, 24 h. Put shortly:
as §1

Data set [21] addresses T1, Signal transducer and activator of transcription 1-alpha/beta (Homo sapiens). The experiment in a line: Inhibition of Stat1 (unknown origin) expressed in human DLD1 cells assessed as reduction in iNOS gene expression pretreated at 13.75 uM for 1 hr by RT-PCR method relative to untreated-control. The following applies: DLD-1. An outline of the steps:
as §4

Data set [22] addresses T2, Nuclear factor NF-kappa-B complex (Homo sapiens). Kind of data set: Inhibition of NF-kappaB (unknown origin) expressed human DLD1 cells assessed as reduction in iNOS gene expression pretreated at 13.75 uM for 1 hr by RT-PCR method relative to untreated-control. The conditions noted are these: DLD-1. An outline of the steps:
as §4

Data set [23] deals with DLD-1. Kind of data set: Inhibition of TNF-alpha/IFN-gamma/IL-1beta-induced human CXCL10 (972 bp) promoter activity expressed in human DLD1 cells assessed as reduction in CXCL10 expression pretreated at 27.5 uM for 1 hr prior to 16 hrs cytokine challenge by proteome profiling method relative to untreated-control. An outline of the steps:
as §2

Data set [24] has as its system DLD-1. The experiment in a line: Inhibition of TNF-alpha/IFN-gamma/IL-1beta-induced human CXCL10 (972 bp) promoter activity expressed in human DLD1 cells assessed as reduction in TNF-alpha expression pretreated at 27.5 uM for 1 hr prior to 16 hrs cytokine challenge by proteome profiling method relative to untreated-control. An outline of the steps: as §2

T2 sequence (P19838 whole entry, looked up): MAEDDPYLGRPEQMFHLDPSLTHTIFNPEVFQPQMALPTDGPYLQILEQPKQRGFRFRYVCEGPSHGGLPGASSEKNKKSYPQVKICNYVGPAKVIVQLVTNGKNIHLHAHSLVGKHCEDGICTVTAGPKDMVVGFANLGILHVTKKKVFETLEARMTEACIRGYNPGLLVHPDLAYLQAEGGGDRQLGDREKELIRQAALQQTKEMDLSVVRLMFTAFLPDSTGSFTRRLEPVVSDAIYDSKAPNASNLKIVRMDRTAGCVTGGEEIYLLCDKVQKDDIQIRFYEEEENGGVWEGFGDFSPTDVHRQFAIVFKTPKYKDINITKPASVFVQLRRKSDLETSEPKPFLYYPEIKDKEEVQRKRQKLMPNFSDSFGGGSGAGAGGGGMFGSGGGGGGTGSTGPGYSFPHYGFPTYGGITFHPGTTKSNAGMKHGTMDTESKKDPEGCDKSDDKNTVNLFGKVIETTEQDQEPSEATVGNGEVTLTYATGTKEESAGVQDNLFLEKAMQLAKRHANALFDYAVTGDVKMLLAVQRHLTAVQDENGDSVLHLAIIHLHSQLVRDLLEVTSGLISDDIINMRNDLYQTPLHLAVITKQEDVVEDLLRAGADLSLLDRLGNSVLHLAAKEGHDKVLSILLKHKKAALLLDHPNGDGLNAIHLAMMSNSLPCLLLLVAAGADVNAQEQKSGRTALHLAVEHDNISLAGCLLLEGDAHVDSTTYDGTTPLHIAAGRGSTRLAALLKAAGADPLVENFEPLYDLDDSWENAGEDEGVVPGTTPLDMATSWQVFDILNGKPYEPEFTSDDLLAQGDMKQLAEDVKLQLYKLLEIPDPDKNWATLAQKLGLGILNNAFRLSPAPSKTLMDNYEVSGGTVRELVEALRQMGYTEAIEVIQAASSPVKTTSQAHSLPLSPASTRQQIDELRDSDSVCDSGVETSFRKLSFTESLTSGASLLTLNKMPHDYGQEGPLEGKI
T2 sequence (Q00653 whole entry, looked up): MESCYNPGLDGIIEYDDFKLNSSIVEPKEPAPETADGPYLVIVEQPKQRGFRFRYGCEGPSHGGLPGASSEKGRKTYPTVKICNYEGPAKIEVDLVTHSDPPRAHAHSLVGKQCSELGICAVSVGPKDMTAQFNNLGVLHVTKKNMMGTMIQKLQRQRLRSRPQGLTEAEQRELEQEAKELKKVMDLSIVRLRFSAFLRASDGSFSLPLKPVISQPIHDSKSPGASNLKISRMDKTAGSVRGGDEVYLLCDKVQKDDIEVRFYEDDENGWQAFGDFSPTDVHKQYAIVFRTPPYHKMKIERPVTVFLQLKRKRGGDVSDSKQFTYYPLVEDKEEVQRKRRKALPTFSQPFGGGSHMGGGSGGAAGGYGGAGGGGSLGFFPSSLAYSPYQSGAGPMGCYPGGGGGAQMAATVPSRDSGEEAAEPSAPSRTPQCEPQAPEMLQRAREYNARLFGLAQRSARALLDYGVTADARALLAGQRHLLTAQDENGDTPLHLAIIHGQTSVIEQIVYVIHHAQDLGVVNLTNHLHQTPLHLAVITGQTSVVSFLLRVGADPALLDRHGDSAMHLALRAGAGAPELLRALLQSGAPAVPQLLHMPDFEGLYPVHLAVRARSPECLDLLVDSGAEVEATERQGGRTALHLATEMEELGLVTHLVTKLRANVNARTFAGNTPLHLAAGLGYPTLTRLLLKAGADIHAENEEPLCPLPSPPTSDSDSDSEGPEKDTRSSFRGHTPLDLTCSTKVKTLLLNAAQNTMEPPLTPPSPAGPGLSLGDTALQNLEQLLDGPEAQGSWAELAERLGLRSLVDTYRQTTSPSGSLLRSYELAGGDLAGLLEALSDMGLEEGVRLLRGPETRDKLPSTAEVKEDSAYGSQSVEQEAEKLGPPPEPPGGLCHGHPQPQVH
T2 sequence (Q04206 whole entry, looked up): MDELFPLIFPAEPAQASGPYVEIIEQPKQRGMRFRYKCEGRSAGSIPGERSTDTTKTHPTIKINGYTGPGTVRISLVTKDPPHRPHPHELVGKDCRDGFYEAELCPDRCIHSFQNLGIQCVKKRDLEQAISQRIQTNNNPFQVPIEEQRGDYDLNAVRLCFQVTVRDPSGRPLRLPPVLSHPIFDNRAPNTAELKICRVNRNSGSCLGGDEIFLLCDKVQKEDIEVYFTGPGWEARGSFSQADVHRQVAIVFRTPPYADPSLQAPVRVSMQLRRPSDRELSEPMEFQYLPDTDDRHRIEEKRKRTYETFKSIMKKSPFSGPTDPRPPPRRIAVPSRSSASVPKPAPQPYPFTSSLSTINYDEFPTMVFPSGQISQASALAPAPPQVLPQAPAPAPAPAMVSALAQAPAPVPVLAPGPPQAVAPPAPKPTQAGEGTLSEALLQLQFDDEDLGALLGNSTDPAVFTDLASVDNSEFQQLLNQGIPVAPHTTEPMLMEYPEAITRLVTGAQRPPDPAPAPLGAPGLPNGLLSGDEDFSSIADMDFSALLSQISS

`CCCCCC(=O)O[C@@H]1C=C2CO[C@@H](O)[C@]2(O)[C@@]2(C)[C@H](O)CCC(C)(C)[C@H]12`: the inhibition result (in data set [1]; in the data set on DLD-1 [2]; in [3]; with DLD-1 [4]) was “inactive” in each case.

For the molecule `CCCCCC(=O)O[C@@H]1C=C2COC(=O)C2(O)[C@@]2(C)CCCC(C)(C)[C@H]12` (some centres undefined), the inhibition result (in the data set on DLD-1 [5]; in the data set on DLD-1 [9]; in data set [10]; in the data set on DLD-1 [11]; in data set [12]; in data set [13]) was “Active” each time. The inhibition result (in the data set on DLD-1 [14]; in the data set on DLD-1 [16]; with DLD-1 [17]; in the data set with DLD-1 [18]; in [19]; in data set [21]) was “Active” each time. Moreover, the inhibition result (in [22]; with DLD-1 [23]; in the data set on DLD-1 [24]) was “Active” in each case. Also, the inhibition entry (in the data set with DLD-1 [6]; in data set [8]) was “Dose-dependent effect” each time. In addition, the results for the IC50 in data set [7] and in [20] were 12.4 µM and 14.3 µM, respectively. In data set [15], the Activity entry is given as “Non-toxic”.
